Results as given in PMC5123777 (Biochemistry, 2015).

Key:
OXA-163 = OXA-163 (Klebsiella pneumoniae, UniProt Q6XEC0, DEL214-217/S212D); test: Steady-state enzyme kinetics of substrate hydrolysis by OXA-163; assay type: biochemical, Klebsiella pneumoniae and Enterobacter cloacae; conditions: for Km / kcat: 30°C, 50 mM sodium phosphate pH 7.2, 15 mM sodium bicarbonate
Method in brief: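 OXA-163 was purified from induced culture supernatant (0.4 mM IPTG, 23°C, 20 h) by zinc-chelate chromatography and size exclusion, and quantified at A280. Hydrolysis was followed by UV at 260 nm (ceftazidime, cefotaxime), 262 nm (cephalothin), 298 nm (meropenem), or 299 nm (imipenem, doripenem, […]). Data were fitted to Michaelis–Menten; where Vmax was unreachable, kcat/Km came from a first-order fit.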

OXA-48 = OXA-48 (Klebsiella pneumoniae, UniProt Q6XEC0); test: Steady-state enzyme kinetics of substrate hydrolysis by OXA-48; assay type: biochemical; conditions: for OXA-48 kcat/Km value smaller compared to imipenem: relative to imipenem kcat/Km
[1] = test system: class D β-lactamases (DBLs); conditions: in vitro; cited from earlier work
[2] = target: OXA-163 class D β-lactamase (Klebsiella pneumoniae and Enterobacter cloacae); test: crystal structure
[3] = target: OXA-163 class D β-lactamase (Klebsiella pneumoniae and Enterobacter cloacae); test: SEC
[4] = target: OXA-163 class D β-lactamase (Klebsiella pneumoniae and Enterobacter cloacae); test: crystal structure; remark: listed apart in the source
SEC = target: the molecule itself; test: SEC

CO/N=C(\C(=O)N[C@@H]1C(=O)N2C(C(=O)O)=C(COC(C)=O)CS[C@H]12)c1csc(N)n1 [Cefotaxime, cefotaxime]
Km (OXA-163; OXA-163): 36 ± 11 µM | kcat (OXA-163; OXA-163): 14 ± 1 s⁻¹

CC(C)(O/N=C(\C(=O)N[C@@H]1C(=O)N2C(C(=O)[O-])=C(C[n+]3ccccc3)CS[C@H]12)c1csc(N)n1)C(=O)O [Ceftazidime, ceftazidime]
hydrolysis by OXA-163 (OXA-163; OXA-163): does hydrolyze | Km (OXA-163; OXA-163): > 1000 µM | hydrolysis by OXA-48 (steady-state kinetics analysis) (OXA-48): does not hydrolyze

CC(=O)OCC1=C(C(=O)O)N2C(=O)[C@@H](NC(=O)Cc3cccs3)[C@H]2SC1 [Cephalothin, cephalothin]
Km (OXA-163; OXA-163): 3.4 ± 0.4 µM | kcat (OXA-163; OXA-163): 1.7 ± 0.1 s⁻¹

C[C@@H](O)[C@H]1C(=O)N2C(C(=O)O)=C(S[C@@H]3CN[C@H](CNS(N)(=O)=O)C3)[C@H](C)[C@H]12 [Doripenem, doripenem]
Km (OXA-163; OXA-163): 5 ± 0.4 µM | kcat (OXA-163; OXA-163): 0.018 ± 0.001 s⁻¹ | OXA-48 kcat/Km value smaller compared to imipenem (OXA-48): 56 fold

C[C@@H](O)[C@H]1C(=O)N2C(C(=O)O)=C(SCCN=CN)C[C@H]12 [Imipenem, imipenem]
Km (OXA-163; OXA-163): 3.6 ± 1 µM | kcat (OXA-163; OXA-163): 0.004 ± 0.001 s⁻¹ | drop in the catalytic efficiency of OXA-163 in comparison to OXA-48 (OXA-163; kcat/Km OXA-48 versus OXA-163): 820 fold

C[C@@H](O)[C@H]1C(=O)N2C(C(=O)O)=C(S[C@@H]3CN[C@H](C(=O)N(C)C)C3)[C@H](C)[C@H]12 [Meropenem, meropenem]
Km (OXA-163; OXA-163): 5.3 ± 0.5 µM | kcat (OXA-163; OXA-163): 0.021 ± 0.001 s⁻¹ | OXA-48 kcat/Km value smaller compared to imipenem (OXA-48): 53 fold

[Cl-].[Na+] [NaCl, sodium chloride]
sodium chloride concentration at which most DBLs are fully inhibited [1]: 100 mM

O=C(Cc1cccs1)N[C@@H]1C(=O)N2C(C(=O)O)=C(/C=C/c3ccc([N+](=O)[O-])cc3[N+](=O)[O-])CS[C@H]12 [Nitrocefin, nitrocefin]
Km (OXA-163; OXA-163): 19 ± 8 µM | kcat (OXA-163; OXA-163): 34 ± 2 s⁻¹

OXA-163 class D β-lactamase (enzyme)
stoichiometry N [2]: 2 | stoichiometry N [3]: 2 | stoichiometry N [4]: 2

B1: OXA-48 class D β-lactamase (enzyme)
chain: KEWQENKSWNAHFTEHKSQGVVVLWNENKQQGFTNNLKRANQAFLPASTFKIPNSLIALDLGVVKDEHQVFKWDGQTRDIATWNRDHNLITAMKYSVVPVYQEFARQIGEARMSKMLHAFDYGNEDISGNVDSFWLDGGIRISATEQISFLRKLYHNKLHVSERSQRIVKQAMLTEANGDYIIRAKTGYSTRIEPKIGWWVGWVELDDNVWFFAMNMDMPTSDGLGLRQAITKEVLKQEKIIP
stoichiometry N (SEC): 2
